In brackets after ≈: the same amount, converted by molar mass. Activity calls are given as the source filed them. The rule behind the calls is not given here.
What was measured:
[1] = molecular target: T1, Bromodomain-containing protein 3 (Homo sapiens, UniProt Q15059); assay: Binding affinity BRD3 BD1 (unknown origin) incubated for 1 hr by TR-FRET assay
[2] = molecular target: T1, Bromodomain-containing protein 3; assay: Binding affinity BRD3 BD2 (unknown origin) incubated for 1 hr by TR-FRET assay
[3] = molecular target: Bromodomain-containing protein 2 (Homo sapiens, UniProt P25440); assay: Binding affinity BRD2 BD2 (unknown origin) incubated for 1 hr by TR-FRET assay
Sequence of Bromodomain-containing protein 2 (P25440 whole entry): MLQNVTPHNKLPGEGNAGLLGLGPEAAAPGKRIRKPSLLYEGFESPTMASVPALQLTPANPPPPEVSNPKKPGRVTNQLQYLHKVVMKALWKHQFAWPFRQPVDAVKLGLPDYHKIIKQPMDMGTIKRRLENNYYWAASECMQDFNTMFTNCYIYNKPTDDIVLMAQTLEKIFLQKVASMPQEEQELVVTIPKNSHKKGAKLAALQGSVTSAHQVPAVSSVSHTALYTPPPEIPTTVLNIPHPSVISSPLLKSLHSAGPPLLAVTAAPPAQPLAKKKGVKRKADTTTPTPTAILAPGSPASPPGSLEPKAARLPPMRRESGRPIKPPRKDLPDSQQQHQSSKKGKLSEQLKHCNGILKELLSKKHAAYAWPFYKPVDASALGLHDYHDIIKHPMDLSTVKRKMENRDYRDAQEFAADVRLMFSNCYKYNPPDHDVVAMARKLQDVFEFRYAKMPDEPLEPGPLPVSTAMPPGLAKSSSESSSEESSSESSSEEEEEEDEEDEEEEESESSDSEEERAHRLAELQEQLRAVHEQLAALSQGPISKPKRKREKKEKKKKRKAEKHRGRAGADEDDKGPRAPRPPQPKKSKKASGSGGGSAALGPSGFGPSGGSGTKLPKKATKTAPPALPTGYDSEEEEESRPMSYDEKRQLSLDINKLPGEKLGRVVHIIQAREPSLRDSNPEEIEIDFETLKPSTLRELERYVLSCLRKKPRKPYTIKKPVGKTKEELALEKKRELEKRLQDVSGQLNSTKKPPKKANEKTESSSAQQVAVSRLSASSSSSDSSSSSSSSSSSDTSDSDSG
Outline: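 Commercial TR-FRET kit with recombinant BRD2 bromodomain. Inhibitor at 0.01 nM–100 μM, 1 h at room temperature. Excitation 340 nm; 670/620 nm emission ratio read with 100 μs delay. IC50 from a four-parameter fit, mean of three runs.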

[4] = Antiinflammatory activity in human SAEC assessed as inhibition of Poly(I:C) induced CIG5 expression pretreated for 24 hrs followed by Poly(I:C) addition for 4 hrs by qRT-PCR analysis; assay type: functional, cell-based
Outline: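 Poly(I:C) 10 μg/mL then added for 4 h. CIG5 or IL-6 mRNA measured by qRT-PCR (ΔΔCt, PPIA normalized). IC50 from a four-parameter fit, mean ± SD of three independent runs.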

[5] = Aqueous solubility of the compound after 24 hrs by HPLC analysis; assay type: physicochemical; settings: buffer
Outline: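 Compound suspended in water and shaken 24 h at 25 °C, then centrifuged and filtered. Supernatant analyzed by C18 reverse-phase HPLC with one-point calibration against solutions of known concentration.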

[6] = molecular target: T2, Bromodomain-containing protein 4 (Homo sapiens, UniProt O60885)
[7] = test system: Mus musculus; assay: Antiinflammatory activity in C57BL/6 mouse model of poly(I:C)-induced acute airway inflammation assessed as decrease in MCP-1 level in BALF at 10 mg/kg, po administered 1 day prior to poly(I:C) stimulation; assay type: functional, organism-based
[8] = test system: Bromodomain-containing protein 4 (Homo sapiens), O60885 [E151A]
[9] = molecular target: T2, Bromodomain-containing protein 4; remark: listed apart in the source
[10] = molecular target: Bromodomain testis-specific protein (Homo sapiens, UniProt Q58F21); assay: Binding affinity BRDT BD1 (unknown origin) incubated for 1 hr by TR-FRET assay
[11] = molecular target: T2, Bromodomain-containing protein 4; remark: listed apart in the source
[12] = test system: Mus musculus; assay: Antiinflammatory activity in C57BL/6 mouse model of poly(I:C)-induced acute airway inflammation assessed as decrease in total cells level in BALF at 10 mg/kg, po administered 1 day prior to poly(I:C) stimulation; assay type: functional, organism-based
[13] = Half life in rat at 10 mg/kg, iv; assay type: ADME, organism-based; settings: in vivo
[14] = AUC (0 to t) in rat at 10 mg/kg, iv; assay type: ADME, organism-based; design: dose 10 mg/kg; settings: in vivo
[15] = molecular target: T2, Bromodomain-containing protein 4; remark: listed apart in the source
[16] = molecular target: T2, Bromodomain-containing protein 4; remark: listed apart in the source
[17] = test system: Mus musculus; assay: Antiinflammatory activity in C57BL/6 mouse model of poly(I:C)-induced acute airway inflammation assessed as decrease in RANTES level in BALF at 10 mg/kg, po administered 1 day prior to poly(I:C) stimulation; assay type: functional, organism-based
[18] = test system: Bromodomain-containing protein 4 (Homo sapiens), O60885 [E151A]; remark: listed apart in the source
[19] = Cmax in rat at 10 mg/kg, iv; assay type: ADME, organism-based; design: route intravenous, dose 10 mg/kg; settings: in vivo
[20] = molecular target: T2, Bromodomain-containing protein 4; remark: listed apart in the source
[21] = test system: Bromodomain-containing protein 4 (Homo sapiens), O60885 [E151A]; remark: listed apart in the source
[22] = Volume of distribution at steady state in rat at 10 mg/kg, iv; assay type: ADME, organism-based; settings: in vivo, read-out: Vdss
[23] = molecular target: T2, Bromodomain-containing protein 4; assay: Binding affinity to wild type human BRD4 BD1 (42 to168 residues) expressed in bacterial competent cells assessed as increase in thermal stability by thermal shift assay
[24] = test system: Mus musculus; assay: Antiinflammatory activity in C57BL/6 mouse model of poly(I:C)-induced acute airway inflammation assessed as decrease in IL-6 level in BALF at 10 mg/kg, po administered 1 day prior to poly(I:C) stimulation; assay type: functional, organism-based
[25] = molecular target: T2, Bromodomain-containing protein 4; remark: listed apart in the source
[26] = molecular target: T2, Bromodomain-containing protein 4; remark: listed apart in the source
[27] = Clearance in rat at 10 mg/kg, iv; assay type: ADME, organism-based; settings: in vivo
[28] = test system: Bromodomain-containing protein 4 (Homo sapiens), O60885 [E151A]; remark: listed apart in the source
[29] = Volume of distribution at steady state in rat at 20 mg/kg, po; assay type: ADME, organism-based; settings: in vivo
[30] = test system: Mus musculus; assay: Antiinflammatory activity in C57BL/6 mouse model of poly(I:C)-induced acute airway inflammation assessed as decrease in IL-6 gene expression in lung tissue at 10 mg/kg, po administered 1 day prior to poly(I:C) stimulation; assay type: functional, organism-based
[31] = test system: Mus musculus; assay: Antiinflammatory activity in C57BL/6 mouse model of poly(I:C)-induced acute airway inflammation assessed as inhibition of neutrophilic inflammation around small sized airways at 10 mg/kg, po administered 1 day prior to poly(I:C) stimulation by H and E staining based analysis; assay type: functional; design: scale not given: the % may be the effect or the level left
[32] = test system: Mus musculus; assay: Antiinflammatory activity in C57BL/6 mouse model of poly(I:C)-induced acute airway inflammation assessed as inhibition of neutrophilic inflammation around medium sized airways at 10 mg/kg, po administered 1 day prior to poly(I:C) stimulation by H and E staining based analysis; assay type: functional; design: scale not given: the % may be the effect or the level left
[33] = test system: Mus musculus; assay: Antiinflammatory activity in C57BL/6 mouse model of poly(I:C)-induced acute airway inflammation assessed as decrease in KC gene expression in lung tissue at 10 mg/kg, po administered 1 day prior to poly(I:C) stimulation; assay type: functional, organism-based
[34] = molecular target: T2, Bromodomain-containing protein 4; remark: listed apart in the source
[35] = Cmax in rat at 20 mg/kg, po; assay type: ADME, organism-based; design: route oral, dose 20 mg/kg; settings: in vivo
[36] = molecular target: T2, Bromodomain-containing protein 4; remark: listed apart in the source
[37] = molecular target: T2, Bromodomain-containing protein 4; remark: listed apart in the source
[38] = AUC (0 to t) in rat at 20 mg/kg, po; assay type: ADME, organism-based; design: dose 20 mg/kg; settings: in vivo

T1 sequence (Q15059 whole entry): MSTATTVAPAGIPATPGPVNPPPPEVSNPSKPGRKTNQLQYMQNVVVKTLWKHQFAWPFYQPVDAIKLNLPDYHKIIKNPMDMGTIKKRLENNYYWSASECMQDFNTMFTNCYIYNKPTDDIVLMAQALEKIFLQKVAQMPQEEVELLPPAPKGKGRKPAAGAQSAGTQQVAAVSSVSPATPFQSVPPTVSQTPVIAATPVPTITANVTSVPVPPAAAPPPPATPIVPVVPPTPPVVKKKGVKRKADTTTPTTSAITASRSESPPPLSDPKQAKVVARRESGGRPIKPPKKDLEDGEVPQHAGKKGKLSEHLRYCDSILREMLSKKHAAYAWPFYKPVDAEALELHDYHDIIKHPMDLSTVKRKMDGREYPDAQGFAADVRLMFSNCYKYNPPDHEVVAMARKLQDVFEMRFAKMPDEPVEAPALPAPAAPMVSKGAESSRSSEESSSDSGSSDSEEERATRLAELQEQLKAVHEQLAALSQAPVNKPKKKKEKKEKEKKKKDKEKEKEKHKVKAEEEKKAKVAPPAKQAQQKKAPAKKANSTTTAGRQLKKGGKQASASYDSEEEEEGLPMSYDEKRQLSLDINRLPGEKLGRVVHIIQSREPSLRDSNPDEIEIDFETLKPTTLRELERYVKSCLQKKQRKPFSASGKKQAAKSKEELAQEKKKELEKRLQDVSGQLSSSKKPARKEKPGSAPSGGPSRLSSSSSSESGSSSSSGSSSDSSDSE

- IC50 [1]: 2.18 µM
- IC50 [2]: 2 µM
- IC50 [3]: 1.31 µM
- IC50 [4]: 0.2 µM
- solubility [5]: 3500 µg/mL (≈ 6.83 mM)
- ΔTm [6]: 1.1 °C
- ΔTm [8]: 0.7 °C
- ΔTm [9]: 4.5 °C
- IC50 [10]: 2.42 µM
- ΔTm [11]: 15.8 °C
- half-life [13]: 2.5 h
- AUC(0-t) [14]: 2170 ng·h/mL
- ΔTm [15]: 5.8 °C
- ΔTm [16]: 0.8 °C
- ΔTm [18]: 0.9 °C
- Cmax [19]: 1920 ng/mL
- ΔTm [20]: 15.7 °C
- ΔTm [21]: 0.1 °C
- Vd [22]: 16 L/kg
- Activity [23]: Dose-Dependent Effect
- ΔTm [25]: 6.6 °C
- ΔTm [26]: 0.7 °C
- clearance [27]: 75 mL/min/kg
- ΔTm [28]: 0.4 °C
- Vdss [29]: 170 L/kg
- ΔTm [34]: 0.7 °C
- Cmax [35]: 86.9 ng/mL
- ΔTm [36]: 13.3 °C
- ΔTm [37]: 0.6 °C
- AUC(0-t) [38]: 602 ng·h/mL
SMILES: O=C(Nc1ccc(C(F)(F)F)cc1)Nc1ccc(S(=O)(=O)N2CCC[C@H]2CN2CCOCC2)cc1
- Activity [7]: inactive
- Activity [12]: Active
- Activity [17]: inactive
- Activity [24]: inactive
- Activity [30]: inactive
- Activity [31]: 100%
- Activity [32]: 100%
- Activity [33]: inactive
